Assay outcomes as filed in PubChem BioAssay.
FGF22 binding-1: FGF22 (human) thermal shift binding. Q9HCT0. recombinant FGF22 thermal shift, SYPRO orange fluorescence; percent of sucrose octasulfate shift, DMSO zero. activity (Tm shift, normalised), % at 9.99 µM. hit rate 1.5% among 340,000. AID 651658;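 active = mean Tm shift, scaled 0 neutral to 100 positive control, at about 1.3% or above, every replicate too, limit read from the data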
NSD2 inh: blocks human histone methyltransferase NSD2; O96028; inhibition, % at 12.5 µM; NSD2 peptide methylation, AlphaScreen, 120 min; hit rate 0.54% among 310,000; AID 743445; in the data active = inhibition above about 50%
UCH37 DUB inh: blocks the human deubiquitinase UCH37; purified proteasome/UCH37, Ub-AMC cleavage fluorescence; inhibition, % (no concentration beside the values); Q9Y5K5; hit rate 0.33% among 330,000; AID 588478;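 active = mean inhibition over replicate wells above about 20%, limit read from the data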;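 note: 0% = compound-free wells with enzyme and 100% = wells lacking proteasome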
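Signal – fluorescence, ex 355 nm, em 460 nm · System – Proteasome-bound UCH37 · Input – 0.15 nM proteasome as dispensed · Timing – 30 min preincubation with enzyme, 25 min cleavage at room temperature · Read-out basis – percent inhibition of cleavage signal versus uninhibited and no-proteasome wells · Medium – Tris-HCl pH 7.4 with ATP-MgCl2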
Casp6 inh: inhibitors of human caspase-6; hit rate 0.53% among 350,000; P55212; purified caspase-6, Z-VEID-R110 cleavage fluorescence; inhibition, % at 12.5 µM;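 active = mean inhibition across replicates at least about 35%, with every replicate also reaching that limit, limit read from the data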;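 note: 0% = median of neutral control wells and 100% = no fluorescence left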
Target sequence (P55212 24-179 limits assumed): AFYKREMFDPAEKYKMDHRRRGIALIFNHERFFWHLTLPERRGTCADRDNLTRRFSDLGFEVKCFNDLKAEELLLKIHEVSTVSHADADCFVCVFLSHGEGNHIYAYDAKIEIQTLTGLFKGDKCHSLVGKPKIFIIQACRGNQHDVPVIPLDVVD
Target sequence (P55212 194-293 limits assumed): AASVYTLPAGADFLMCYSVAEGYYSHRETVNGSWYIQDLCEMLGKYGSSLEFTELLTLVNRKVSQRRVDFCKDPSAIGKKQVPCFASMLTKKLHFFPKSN
SIRT5 inh: sirtuin-5 (human) deacylase inhibition. Q9NXA8. AID 652115. inhibition, % at 15 µM. hit rate 1.1% among 330,000. Purified SirT5, succinyl-peptide AMC, trypsin-coupled fluorescence; in the data active = inhibition above about 15%
Target sequence (Q9NXA8 whole entry, looked up): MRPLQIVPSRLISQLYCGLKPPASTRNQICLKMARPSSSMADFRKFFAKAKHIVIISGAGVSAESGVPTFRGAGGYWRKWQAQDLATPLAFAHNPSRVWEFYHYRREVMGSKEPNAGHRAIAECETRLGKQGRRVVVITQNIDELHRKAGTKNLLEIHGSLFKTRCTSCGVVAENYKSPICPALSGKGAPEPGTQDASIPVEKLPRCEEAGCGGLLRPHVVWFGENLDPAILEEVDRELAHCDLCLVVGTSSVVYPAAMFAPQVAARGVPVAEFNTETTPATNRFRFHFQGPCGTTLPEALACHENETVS
FGF22 binding-2: binders of human FGF22 by thermal shift; shares compounds with FGF22 binding-1; recombinant FGF22 thermal shift, SYPRO orange fluorescence; thermal shift activity, °C (ΔTm) at 38 µM; hit rate 2% among 1,000; AID 720646;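 active = fitted rise in melting shift crosses a set limit at or below the top valid dose tested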
FGF22 TSA: binds human FGF22 shifting its melting temperature; shares compounds with FGF22 binding-1; Thermal shift assay, SYPRO orange, melting temperature shift; Tm shift (activity), % at 38 µM; 50 tested, under 10 active;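 active = compounds whose fitted dose curve of melting temperature shift rises past a set threshold within the tested doses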
TSA no protein: counter-screen for FGF22 binders: compound-only thermal shift, no protein; AID 743019; compound-only SYPRO orange thermal shift counter-screen; hit rate 2% among 1,000; AC50, µM (titrated, usually from 38 µM); shares compounds with FGF22 binding-1;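 active = rising signal whose fitted curve reaches the 0.54 level within the top valid dose, showing a melting point, actives reach about 13 µM in these data; inactive = the rest, including activity in the opposite direction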; note: value is where the raw curve crosses a fixed level and not half-maximal
* marks the source's active call; other numbers are inactive results; i = inactive; / = not tested or not shown; [ ] = remark or other dose. Hits are enriched below; roughly 2.6% of the tested compounds scored in any of these assays.

SMILES | FGF22 binding-1 | NSD2 inh | UCH37 DUB inh | Casp6 inh | SIRT5 inh | FGF22 binding-2 | TSA no protein | others
C[C@@H]1CN([C@@H](C)CO)C(=O)Cc2cc(NC(=O)Nc3ccccc3)ccc2O[C@H]1CN(C)C(=O)Nc1ccc(F)cc1 | 0 | / | / | 0 | -2 | / | /
N#CCC(=O)Nc1ccc(C(=O)NCCc2c[nH]c3ccccc23)cc1 | 1.4* | 1 | -3 | 4 | -5 | 0.013 | i
Cc1cc(C=NNc2nc(N3CCOCC3)nc(N3CCOCC3)n2)c(C)n1-c1ccccc1 | / | / | 0 | / | / | / | /
NNC(=O)CN1C(=O)C2(OCCO2)c2ccccc21 | 30* | -2 | / | 0 | / | 0.05 | i
COc1ccccc1CNC(=O)CCc1nc2ccccc2c(=O)[nH]1 | / | -3 | -1 | / | / | / | /
C[C@H](CO)N1C[C@H](C)[C@H](CN(C)C)Oc2ccc(NC(=O)NC3CCCCC3)cc2CC1=O | 2.0* | / | / | -2 | 0 | 0.097[42 µM] | i
C/C(=N\NC(=O)c1nnn(-c2nonc2N)c1CSc1ccc(C)cc1)c1cccnc1 | 1.7* | 0 | / | 0 | -6 | -0.024 | i
COc1ccc(S(=O)(=O)N(C)C[C@@H]2Oc3ccc(NS(=O)(=O)c4ccc(F)cc4)cc3C(=O)N([C@@H](C)CO)C[C@H]2C)cc1 | 0 | / | / | 3 | -2 | / | /
O=C(C[C@H]1C[C@H]2c3cc(NC(=O)NC4CCCCC4)ccc3O[C@H]2[C@@H](CO)O1)NCc1ccncc1 | 0 | / | / | 1 | -2 | / | /
CCc1nn(CC(=O)NCCCN2CCOCC2)c(=O)c2cc3sccc3n12 | 0 | 2 | -2 | -2 | 3 | / | /
C[C@H]1CN([C@@H](C)CO)C(=O)c2cc(NS(=O)(=O)c3ccccc3)ccc2O[C@@H]1CN(C)C | 1.4* | / | / | -4 | 3 | 0.038 | i
O=S1(=O)N=C(N(Cc2cccs2)c2ccc(O)cc2)c2ccccc21 | 1.4* | 3 | -1 | 4 | 1 | / | i | FGF22 TSA=0
O=C(C1CCOCC1)N1C[C@@H]2[C@H](c3ccccc31)[C@@H](CO)N2Cc1ccccc1 | 1.5* | / | / | / | -1 | -0.021[42 µM] | i
O=C(CSc1nnc(-c2cccs2)o1)c1cccs1 | 0 | 0 | 4 | 3 | -9 | / | /
CCC(=O)N1CCC2(CC1)CN(C(=O)Cc1ccccc1)[C@H](CO)c1c2c2ccc(OC)cc2n1C | -1 | / | / | 1 | 9 | / | /
CC(=O)NC(Cc1c[nH]c2ccccc12)C(=O)NCCc1ccccn1 (stereo not given) | 1.6* | 4 | 1 | 2 | 0 | 0.2 | i
C[C@@H]1CN([C@@H](C)CO)C(=O)c2cc(NC(=O)CCN3CCOCC3)ccc2O[C@H]1CN(C)C(=O)Nc1ccc2c(c1)OCO2 | 0 | / | / | 1 | -1 | / | /
COc1ccccc1-c1cccc(-c2nc(C(=O)NCc3ccncc3)cc3c2[C@@H](CCO)N([S@](=O)C(C)(C)C)C3)c1 | 24* | / | / | -2 | 1 | 0.11 | i
CC(=O)OCC(=O)[C@@]1(O)CC[C@H]2[C@@H]3CCC4=CC(=O)C=C[C@]4(C)[C@@]3(F)[C@@H](O)C[C@@]21C | 0 | / | 5 | 3 | 0 | / | /
O=C(CCNC(=O)C1CCN(S(=O)(=O)c2ccc(F)cc2)CC1)NCc1cccnc1 | 0 | 37 | -2 | 1 | -3 | / | /
CC(C)C#Cc1ccc([C@H]2[C@@H](CO)N3C(=O)CN(C(=O)C4CCCCC4)C[C@@H]23)cc1 | 1.9* | / | / | 9 | 1 | 0.24 | i
C[C@H]1CN([C@@H](C)CO)C(=O)c2cc(NS(=O)(=O)c3ccccc3)ccc2O[C@@H]1CN(C)Cc1ccc(C(=O)O)cc1 | 1.3* | / | / | 0 | -5 | 0.095 | i
COc1ccc(N2CCN(CCOc3ccc4c(C)cc(=O)oc4c3)CC2)cc1 | 2.2* | 0 | -18 | 0 | -2 | / | i
CCOC(=O)c1c(NC(=O)CSc2ncccn2)sc2c1CC(C)(C)NC2(C)C | 0 | 3 | 4 | -7 | -2 | / | /
Cc1[nH]c2ccc(C(=O)OCC(=O)Nc3cccc(S(N)(=O)=O)c3)cc2c1C | 1.6* | 11 | -6 | 3 | 2 | / | i | FGF22 TSA=0
SMILES | FGF22 binding-1 | NSD2 inh | UCH37 DUB inh | Casp6 inh | SIRT5 inh | FGF22 binding-2 | TSA no protein | others
O=C(C[C@H]1CC[C@@H]2[C@H](COC[C@H](O)CN2S(=O)(=O)c2cccc(Cl)c2)O1)Nc1ccccc1 | 1.4* | / | / | -4 | 1 | 0.041[42 µM] | i | FGF22 TSA=0
COc1ccc(-c2ccc([C@H]3[C@@H](CO)N4CCCCN(C(=O)c5ccc6c(c5)OCO6)C[C@H]34)cc2)cc1 | 1.3* | / | / | 2 | 0 | 0.02 | i
Cc1ccc(S(=O)(=O)N[C@H]2C=C[C@@H](CC(=O)NCCCN(C)C)O[C@H]2CO)cc1 | 0 | / | / | -3 | 6 | / | /
COc1ccc(NC(=O)/C=C/C(=O)O)c([N+](=O)[O-])c1 | 2.2* | 0 | 2 | -2 | 1 | -0.14 | i
COC(=O)C[C@@H]1CC[C@H]2[C@H](COc3ccc(NC(=O)c4cccc(F)c4)cc3C(=O)N2C)O1 | 0 | / | / | 2 | 6 | / | /
O=C(Nc1cc(F)ccc1F)N1CCCCN2[C@H](C1)[C@H](c1ccc(-c3ccccc3)cc1)[C@@H]2CO | 0 | / | / | 0 | 3 | / | /
CC(=O)Nc1ccc(NC2=C(Cl)C(=O)c3ccccc3C2=O)cc1 | 1 | -7 | 12 | -1 | -5 | / | /
C[C@H](CO)N1C[C@H](C)[C@@H](CN(C)CC2CC2)Oc2ccc(NS(=O)(=O)c3cccs3)cc2C1=O | 5.2* | / | / | -4 | -6 | 0.096[42 µM] | i
CCC(C)NC(=O)CSc1nc2c(sc(=S)n2-c2cc(Cl)ccc2OC)c(=O)[nH]1 (stereo not given) | 0 | -2 | 8 | / | 2 | / | /
COc1ccc(NC(=O)N(C)C[C@H]2Oc3ccc(NC(=O)CCN4CCOCC4)cc3CC(=O)N([C@H](C)CO)C[C@H]2C)cc1 | 0 | / | / | 0 | -19 | / | /
